Common to all, as to format: functional
Assay [1] has as its system Digitaria sanguinalis. The assay can be described thus: Herbicidal activity against hairy Digitaria sanguinalis (hairy crabgrass) assessed as inhibition of herb growth at 1.5 kg/ha during postemergence treatment protocol. The note with it: post-emergence, read-out: GI.
In the next assay the test system is Spinacia oleracea. As to the kind of experiment: Inhibition of photosynthetic electron transport in Spinacia oleracea (spinach)isolated chloroplasts assessed as inhibition of Hill reaction. In outline:
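Chloroplasts from fresh spinach leaves, homogenised in ice-cold pH 7.8 buffer (0.4 M sucrose, 10 mM NaCl, 50 mM Tris-HCl), spun 3 min 120g then 5 min 1000g at 4 °C. Reaction buffer 350 mM NaCl, 10 mM Tris-HCl pH 7.8 with DCPIP; 2 min light (360 µmol m^-2 s^-1), DCPIP reduction at 620 nm. Compounds 0.01 mg/L–0.3 mg/mL in […]/water, ≥triplicate; IC50 by log-linear regression.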

Assay [2] deals with Medicago sativa. The assay can be described thus: Herbicidal activity against Medicago sativa (alfalfa) assessed as inhibition of herb growth at 1.5 kg/ha during postemergence treatment protocol. The note with it: post-emergence, read-out: GI.
The subject of assay [3] is Brassica napus. The assay can be described thus: Herbicidal activity against Brassica napus (oilseed rape) assessed as inhibition of herb growth at 1.5 kg/ha during postemergence treatment protocol. The note with it: post-emergence, read-out: GI.
The test system of assay [4] is Medicago sativa. The assay can be described thus: Herbicidal activity against Medicago sativa (alfalfa) assessed as inhibition of herb growth at 1.5 kg/ha during preemergence treatment protocol. The conditions noted are these: pre-emergence, read-out: GI.
Assay [5] relates to Brassica napus. As to the kind of experiment: Herbicidal activity against Brassica napus (oilseed rape) assessed as inhibition of herb growth at 1.5 kg/ha during preemergence treatment protocol. The note with it: pre-emergence, read-out: GI.
The test system of assay [6] is Amaranthus retroflexus. As to the kind of experiment: Herbicidal activity against Amaranthus retroflexus assessed as inhibition of herb growth at 1.5 kg/ha during postemergence treatment protocol. The conditions noted are these: post-emergence, read-out: GI.
For assay [7], the system named is Digitaria sanguinalis. The assay can be described thus: Herbicidal activity against hairy Digitaria sanguinalis (hairy crabgrass) assessed as inhibition of herb growth at 1.5 kg/ha during preemergence treatment protocol. The note with it: pre-emergence, read-out: GI.
The subject of assay [8] is Amaranthus retroflexus. The assay can be described thus: Herbicidal activity against Amaranthus retroflexus assessed as inhibition of herb growth at 1.5 kg/ha during preemergence treatment protocol. The conditions noted are these: pre-emergence, read-out: GI.

`CCOCCOC(=O)/C(C#N)=C(\NCc1ccc(Cl)cc1)C(C)C`: the inhibition of growth at 1500 g/ha in the assay with Digitaria sanguinalis [1] turned out to be 46.4%; with Medicago sativa [2], 68.9%; in the assay with Brassica napus [3], 100%; in the assay on Medicago sativa [4], 0%; in the assay on Brassica napus [5], 4.4%; in the assay on Amaranthus retroflexus [6], 100%. Moreover, the inhibition of growth at 1500 g/ha in the assay with Digitaria sanguinalis [7] was determined as 12.9%; with Amaranthus retroflexus [8] it was 40.5%. Also, the IC50 was 0.043 ppm in the assay on Spinacia oleracea and 42.7 nM in the assay on Spinacia oleracea (Spinacia oleracea, read-out: pIC50 (converted)).

(Values after ChEMBL document CHEMBL3045046, “Synthesis, herbicidal activities, and 3D-QSAR of 2-cyanoacrylates containing aromatic methylamine moieties” (J Agric Food Chem, 2008).)
